This is an account of results in ChEMBL document CHEMBL3603771, “Synthesis, biological evaluation and docking study of maleimide derivatives bearing benzenesulfonamide as selective COX-2 inhibitors and anti-inflammatory agents” (Bioorg Med Chem, 2015).

Data set [1] can be described thus: Selectivity index, ratio of inhibition of human recombinant COX2 to inhibition of ovine COX1. Put shortly:
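Ovine COX-1 or human recombinant COX-2 in 0.1 M Tris-HCl pH 8 with heme, preincubated with compound (DMSO stock) 5 min at 25°C. TMPD and arachidonic acid then added, 2 min at 25°C. Peroxidase activity read as oxidized TMPD at 590 nm. Compounds tested at 1 μM; % inhibition is the mean of two determinations. Selectivity index taken as COX-2/COX-1.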

Data set [2] addresses T1, Prostaglandin G/H synthase 2 (Homo sapiens) (UniProt P35354).
T1 sequence (whole entry): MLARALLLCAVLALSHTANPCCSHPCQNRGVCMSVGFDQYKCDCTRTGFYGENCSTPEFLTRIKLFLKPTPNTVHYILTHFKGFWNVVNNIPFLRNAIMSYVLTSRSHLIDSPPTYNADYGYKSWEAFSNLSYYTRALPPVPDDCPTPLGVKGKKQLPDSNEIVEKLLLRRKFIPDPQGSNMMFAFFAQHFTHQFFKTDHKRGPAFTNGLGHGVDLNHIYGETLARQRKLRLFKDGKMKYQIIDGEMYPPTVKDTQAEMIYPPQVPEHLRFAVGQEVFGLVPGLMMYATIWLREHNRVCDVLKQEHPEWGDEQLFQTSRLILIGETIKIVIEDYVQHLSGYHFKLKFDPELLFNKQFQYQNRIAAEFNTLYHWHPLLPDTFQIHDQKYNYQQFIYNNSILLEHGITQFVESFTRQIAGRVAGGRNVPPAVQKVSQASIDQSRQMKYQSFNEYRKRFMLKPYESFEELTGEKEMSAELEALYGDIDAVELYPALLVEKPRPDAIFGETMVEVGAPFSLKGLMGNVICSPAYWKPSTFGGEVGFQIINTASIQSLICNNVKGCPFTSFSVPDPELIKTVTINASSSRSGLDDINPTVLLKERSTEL
To be noted: at 1 µM.

The target in data set [3] is T2, Prostaglandin G/H synthase 1 (Ovis aries) (UniProt P05979).
T2 sequence (whole entry): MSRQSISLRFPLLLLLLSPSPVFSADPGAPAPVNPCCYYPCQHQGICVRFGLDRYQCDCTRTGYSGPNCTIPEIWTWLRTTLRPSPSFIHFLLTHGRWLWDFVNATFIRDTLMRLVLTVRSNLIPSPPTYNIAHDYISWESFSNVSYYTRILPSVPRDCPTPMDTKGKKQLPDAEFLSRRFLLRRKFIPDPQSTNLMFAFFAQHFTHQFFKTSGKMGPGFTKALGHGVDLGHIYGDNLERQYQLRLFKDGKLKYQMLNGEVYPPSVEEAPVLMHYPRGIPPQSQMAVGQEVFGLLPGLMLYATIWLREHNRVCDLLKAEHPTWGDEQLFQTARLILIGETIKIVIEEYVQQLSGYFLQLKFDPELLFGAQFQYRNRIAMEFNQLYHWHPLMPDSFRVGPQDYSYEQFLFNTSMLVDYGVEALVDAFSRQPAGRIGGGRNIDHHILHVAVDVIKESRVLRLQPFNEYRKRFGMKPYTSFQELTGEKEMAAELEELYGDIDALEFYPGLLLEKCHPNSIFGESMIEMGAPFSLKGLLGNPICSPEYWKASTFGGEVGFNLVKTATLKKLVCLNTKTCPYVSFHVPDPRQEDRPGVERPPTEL
The experiment in a line: Inhibition of ovine COX1 using arachidonic acid as substrate at 1 uM preincubated for 5 mins measured after 2 mins by colorimetric analysis. A digest of the protocol:
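Ovine COX-1 or human recombinant COX-2 in 0.1 M Tris-HCl pH 8 with heme, preincubated with compound (DMSO stock) 5 min at 25°C. TMPD and arachidonic acid then added, 2 min at 25°C. Peroxidase activity read as oxidized TMPD at 590 nm. Selectivity index taken as COX-2/COX-1.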

The test system of data set [4] is Rattus norvegicus. In words: Antiinflammatory activity in Wistar albino rat assessed as inhibition of carrageenan-induced hind paw edema at 20 mg/kg, po after 5 hrs by plethysmometer. It is filed as functional. A digest of the protocol: (§1)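 Adult male Wistar albino rats, 150-200 g, fasted 24 h, six per group. Compounds at 20 mg/kg suspended in 1% CMC in water (10 mL/kg) given orally; vehicle-only controls. Carrageenan in normal saline injected into the plantar surface of the right hind paw 30 min after dosing.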
(The carrageenan paw model is a standard test of acute inflammation.)

Data set [5] has as its system Rattus norvegicus. In words: Antiinflammatory activity in Wistar albino rat assessed as inhibition of carrageenan-induced hind paw edema at 20 mg/kg, po after 3 hrs by plethysmometer. The class given is functional. Put shortly: as §1
Data set [6] has as its system Rattus norvegicus. In words: Antiinflammatory activity in Wistar albino rat assessed as inhibition of carrageenan-induced hind paw edema at 20 mg/kg, po after 1 hr by plethysmometer. The class given is functional. A digest of the protocol: as §1
Data set [7] has as its system Rattus norvegicus. The experiment in a line: Toxicity in Wistar albino rat assessed as ulcer index at 20 mg/kg, po qd for 3 days measured after 6 hrs of last dose. It is filed as organism-based. The following applies: in vivo. A digest of the protocol:
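Male albino rats, 150-200 g, fasted 12 h with water ad libitum. Dosed orally at 20 mg/kg/day once daily for 3 days; controls received 7% gum acacia vehicle. Killed by ether overdose 6 h after the last dose. Stomachs opened along the greater curvature and scored for ulcers. Ulcer index by the Robert method from % incidence/10, mean ulcer number per stomach and severity score.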

With `Cc1cc(C)cc(NC2=C(Cl)C(=O)N(c3ccc(S(N)(=O)=O)cc3)C2=O)c1`, in data set [1], the Selectivity Index was 15.7. The inhibition came out at 6.91% in data set [2] and 0.44% in data set [3].

On to `NS(=O)(=O)c1ccc(N2C(=O)C(Cl)=C(Nc3ccc([N+](=O)[O-])cc3)C2=O)cc1`, for which the Selectivity Index in data set [1] came out at 19.1. The inhibition was determined as 17.1% in data set [2] and 0.89% in data set [3].

Turning to `NS(=O)(=O)c1ccc(N2C(=O)C(Cl)=C(Nc3cccc(Cl)c3)C2=O)cc1`, in data set [1], the Selectivity Index was found to be 47.6. Further, the figures for the inhibition in vivo at 20 mg/kg in data set [4], in data set [5] and in data set [6] were 72.1%, 70.4% and 69.1%, respectively. Besides, the inhibition in data set [2] amounted to 42.4%; in data set [3] it was 0.89%.

In the case of `Nc1ccccc1NC1=C(Cl)C(=O)N(c2ccc(S(N)(=O)=O)cc2)C1=O`, the Selectivity Index in data set [1] was found to be 12.9. Moreover, the inhibition in data set [2] was found to be 23%; in data set [3], 1.78%.

For `NS(=O)(=O)c1ccc(N2C(=O)C(Cl)=C(Nc3ccc(Cl)c(Cl)c3)C2=O)cc1`, the Selectivity Index in data set [1] was determined as 3.78. In addition, the figures for the inhibition in data set [2] and in data set [3] were 30.4% and 8.03%, respectively.

`NS(=O)(=O)c1ccc(N2C(=O)C(Cl)=C(Nc3ccc(Cl)cc3)C2=O)cc1`: the Selectivity Index in data set [1] is 2.6. Moreover, the inhibition in data set [2] came to 24.4%; in data set [3] it was 9.37%.

Consider `Cc1ccccc1NC1=C(Cl)C(=O)N(c2ccc(S(N)(=O)=O)cc2)C1=O`, for which, in data set [1], the Selectivity Index was 1.62. In addition, the inhibition in data set [2] turned out to be 10.1%; in data set [3], 6.25%.

With `COc1ccccc1NC1=C(Cl)C(=O)N(c2ccc(S(N)(=O)=O)cc2)C1=O`, the Selectivity Index in data set [1] was determined as 2.19. In addition, the results for the inhibition in data set [2] and in data set [3] were 15.7% and 7.14%, respectively.

With `Cc1ccc(NC2=C(Cl)C(=O)N(c3ccc(S(N)(=O)=O)cc3)C2=O)c(C)c1`, in data set [1], the Selectivity Index was determined as 2.57. The results for the inhibition in data set [2] and in data set [3] were 13.8% and 5.35%, respectively.

In the case of `Cc1ccc(-c2cc(C(F)(F)F)nn2-c2ccc(S(N)(=O)=O)cc2)cc1` [CELECOXIB], the UI in data set [7] was 11.9. Also, the inhibition in vivo at 20 mg/kg was found to be 100% in data set [4], 100% in data set [5] and 92.2% in data set [6].

As to `COc1ccc(NC2=C(Cl)C(=O)N(c3ccc(S(N)(=O)=O)cc3)C2=O)cc1`, the Selectivity Index in data set [1] was found to be 11.9. Moreover, the inhibition is 10.6% in data set [2] and 0.89% in data set [3].

As for `NS(=O)(=O)c1ccc(N2C(=O)C(Cl)=C(Nc3ccc(F)cc3)C2=O)cc1`, the Selectivity Index in data set [1] is 20.8. Moreover, the values for the inhibition in data set [2] and in data set [3] were 27.6% and 1.33%, respectively.

Consider `NS(=O)(=O)c1ccc(N2C(=O)C(Cl)=C(Nc3ccccc3)C2=O)cc1`, for which the Selectivity Index in data set [1] turned out to be 44.5. The inhibition in vivo at 20 mg/kg in data set [4] worked out at 62.1%; in data set [5] it was 56.8%; in data set [6] it was 35.4%. Further, the inhibition in data set [2] was 39.6%; in data set [3], 0.89%.

Consider `COc1cccc(NC2=C(Cl)C(=O)N(c3ccc(S(N)(=O)=O)cc3)C2=O)c1`, for which, in data set [1], the Selectivity Index is 49.7. Moreover, the inhibition in vivo at 20 mg/kg in data set [4] stood at 77.3%; in data set [5] it was 71.5%; in data set [6] it was 73%. The inhibition is 44.2% in data set [2] and 0.89% in data set [3].

For the compound `NS(=O)(=O)c1ccc(N2C(=O)C(Cl)=C(N3CCCCC3)C2=O)cc1`, the Selectivity Index in data set [1] stood at 14.7. Further, the inhibition in data set [2] was 6.45%; in data set [3], 0.44%.

Take `NS(=O)(=O)c1ccc(N2C(=O)C(Cl)=C(Nc3ccc(C(F)(F)F)cc3)C2=O)cc1`: the Selectivity Index in data set [1] stood at 6.78. In addition, the inhibition in data set [2] amounted to 27.2%; in data set [3] it was 4.01%.

Take `NS(=O)(=O)c1ccc(N2C(=O)C(Cl)=C(Nc3ccccc3F)C2=O)cc1`: the Selectivity Index in data set [1] came to 44.5. For the same compound, the values for the inhibition in vivo at 20 mg/kg in data set [4], in data set [5] and in data set [6] were 74.9%, 71% and 69.2%, respectively. In addition, the inhibition in data set [2] turned out to be 39.6%; in data set [3], 0.89%.

For `NS(=O)(=O)c1ccc(N2C(=O)C(Cl)=C(Cl)C2=O)cc1`, the Selectivity Index in data set [1] was 0.611. Also, the inhibition in data set [2] is 7.37%; in data set [3], 12.1%.

`NS(=O)(=O)c1ccc(N2C(=O)C(Cl)=C(Nc3cccc(F)c3)C2=O)cc1`: the UI in data set [7] turned out to be 8.3. The Selectivity Index in data set [1] came out at 55.4. For the same compound, the results for the inhibition in vivo at 20 mg/kg in data set [4], in data set [5] and in data set [6] were 82.6%, 81% and 79.8%, respectively. The inhibition came to 49.3% in data set [2] and 0.89% in data set [3].

As for `NS(=O)(=O)c1ccc(N2C(=O)C(Cl)=C(Nc3cccc(Cl)c3Cl)C2=O)cc1`, the Selectivity Index in data set [1] turned out to be 6.78. Also, the figures for the inhibition in data set [2] and in data set [3] were 27.2% and 4.01%, respectively.

By inhibition is commonly meant the percentage by which the read-out fell short of the control. The term inhibition in vivo denotes how much of the control response was suppressed.
